pIC50, pKi: −log10 of the molar value.
Columns and labels:
[1] = biological target: T1, Adenosine receptor A3 (Homo sapiens, UniProt P0DMS8); test: Displacement of […] from human Adenosine A3 receptor expressed in CHO cells; format: cell-based
T1 sequence (P0DMS8 whole entry): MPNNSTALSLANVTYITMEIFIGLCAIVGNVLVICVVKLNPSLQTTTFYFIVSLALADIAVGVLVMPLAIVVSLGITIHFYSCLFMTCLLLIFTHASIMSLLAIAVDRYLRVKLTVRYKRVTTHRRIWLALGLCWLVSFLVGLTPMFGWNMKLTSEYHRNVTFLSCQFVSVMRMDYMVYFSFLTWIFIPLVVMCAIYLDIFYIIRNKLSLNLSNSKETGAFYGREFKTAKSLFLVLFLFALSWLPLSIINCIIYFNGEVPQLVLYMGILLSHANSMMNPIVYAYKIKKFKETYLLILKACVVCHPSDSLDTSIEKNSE
In short: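 Membranes of CHO cells stably expressing human A3 receptor (50 µg protein/assay), incubated in duplicate with 1 nM [3H]MRE3008-F20 in 50 mM Tris HCl, 10 mM MgCl2 (pH 7.4) and six to eight ligand concentrations, 120 min at 4 °C. Nonspecific binding was set with 1 µM MRE3008-F20. Separation was by GF/B filtration and scintillation counting; n = 3-6.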

[2] = biological target: T2, Adenosine receptor A2b (Homo sapiens, UniProt P29275); test: Displacement of [3H]DPCPX binding at human Adenosine A2B receptor expressed in HEK293 cells; format: cell-based
T2 sequence (P29275 whole entry): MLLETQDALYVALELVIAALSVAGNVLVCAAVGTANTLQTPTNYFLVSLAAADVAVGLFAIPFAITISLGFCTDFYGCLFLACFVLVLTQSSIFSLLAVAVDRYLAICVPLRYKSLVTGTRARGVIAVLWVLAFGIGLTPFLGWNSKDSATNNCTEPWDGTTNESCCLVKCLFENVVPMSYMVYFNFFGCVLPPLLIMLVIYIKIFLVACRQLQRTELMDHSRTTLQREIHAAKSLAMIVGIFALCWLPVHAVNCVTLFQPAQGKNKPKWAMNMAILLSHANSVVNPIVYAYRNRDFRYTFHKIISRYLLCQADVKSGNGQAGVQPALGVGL
In short: (§1)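 Membranes from HEK-293 cells with human recombinant A2B receptor. Incubation 60 min at 25 °C in 50 mM Tris HCl, 10 mM MgCl2, 1 mM EDTA, 0.1 mM benzamidine, pH 7.4, with 2 IU/mL adenosine deaminase and 40 nM [3H]DPCPX. At least six to eight test concentrations. Nonspecific binding defined with NECA. n = 3-6.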

[3] = biological target: Adenosine receptors; A2b & A3 (Homo sapiens) (UniProt P29275+P0DMS8); test: Selectivity ratio (h2B/hA3); format: protein assay
[4] = biological target: T3, Adenosine receptor A2a (Homo sapiens, UniProt P29274); test: Displacement of [3H]SCH-58261 from human Adenosine A2A receptor expressed in CHO cells; format: cell-based
In short: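 Membranes from CHO cells expressing the human receptor (50 µg protein) with [3H]SCH58261 and six to eight competitor concentrations. Incubated 60 min at 25 °C. Nonspecific binding was set with NECA.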

[5] = biological target: Adenosine receptors; A1 & A3 (Homo sapiens) (UniProt P30542+P0DMS8); test: Selectivity ratio (hA1/hA3); format: protein assay
[6] = biological target: T4, Adenosine receptor A1 (Homo sapiens, UniProt P30542); test: Displacement of [3H]DPCPX from human Adenosine A1 receptor expressed in CHO cells; format: cell-based
T4 sequence (P30542 whole entry): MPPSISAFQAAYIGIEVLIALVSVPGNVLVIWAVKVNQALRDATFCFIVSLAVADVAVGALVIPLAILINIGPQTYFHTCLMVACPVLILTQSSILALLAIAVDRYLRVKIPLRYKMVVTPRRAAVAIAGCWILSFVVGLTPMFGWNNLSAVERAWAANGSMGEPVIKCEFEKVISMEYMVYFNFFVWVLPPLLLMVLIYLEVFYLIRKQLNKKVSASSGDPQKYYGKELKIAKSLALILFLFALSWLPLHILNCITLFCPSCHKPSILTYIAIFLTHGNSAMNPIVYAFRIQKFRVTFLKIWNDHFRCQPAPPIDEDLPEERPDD
In short: (§2)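 Human recombinant A1 receptor in CHO cell membranes, resuspended in 50 mM Tris HCl pH 7.4. Displacement run 120 min at 25 °C with 1 nM [3H]DPCPX, 50 µg protein per assay, and at least six to eight test concentrations. Nonspecific binding defined with CHA. Bound and free separated on glass-fiber filters; filter radioactivity counted. n = 3-6.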

[7] = biological target: T4, Adenosine receptor A1; test: Displacement of [3H]DPCPX from human Adenosine A1 receptor expressed in CHO cells; range 552-676; format: cell-based
In short: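 Competition binding on membranes of CHO cells stably expressing human A1 receptor, resuspended in 50 mM Tris HCl pH 7.4. Incubation 120 min at 25 °C with 1 nM [3H]DPCPX, 50 µg protein per assay and at least six to eight test concentrations. CHA defined nonspecific binding. Bound ligand separated on glass-fibre filters and counted; n = 3-6.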

[8] = biological target: T1, Adenosine receptor A3; test: Displacement of [3H]MRE3008-F20 from human Adenosine A3 receptor expressed in HEK cells; range 2.0-3.1; format: cell-based, HEK293
[9] = biological target: T2, Adenosine receptor A2b; test: Displacement of [3H]DPCPX from human Adenosine A2B receptor expressed in HEK293 cells; range 25-40; format: cell-based
In short: (§3)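 HEK-293 membranes expressing the human receptor were incubated 60 min at 25 °C. Six to eight test concentrations were used. Nonspecific binding was set with NECA. n = 3-6.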

[10] = biological target: T3, Adenosine receptor A2a; test: Displacement of [3H]SCH-58261 from human Adenosine A2A receptor expressed in HEK293 cells; range 362-445; format: cell-based
[11] = biological target: T2, Adenosine receptor A2b; test: Displacement of [3H]DPCPX from human Adenosine A2B receptor expressed in HEK293 cells (95% confidence limits); format: cell-based; in short: as §3
[12] = biological target: T1, Adenosine receptor A3; test: biochemical
[13] = biological target: T3, Adenosine receptor A2a; test: Displacement of [3H]SCH-58261 from human Adenosine A2A receptor expressed in HEK293 cells; range 114-179; format: cell-based
[14] = biological target: T2, Adenosine receptor A2b; test: Displacement of [3H]-DPCPX from human Adenosine A2B receptor expressed in HEK293 cells; range 91-148; format: cell-based
In short: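 Competition binding on membranes of HEK-293 cells carrying recombinant human A2B receptor. Incubation 60 min at 25 °C in 50 mM Tris HCl pH 7.4 with 10 mM MgCl2, 1 mM EDTA, 0.1 mM benzamidine and 2 IU/mL adenosine deaminase. Radioligand 40 nM [3H]DPCPX, at least six to eight test concentrations. NECA defined nonspecific binding. Bound ligand separated on glass-fibre filters and counted; n = 3-6.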

[15] = biological target: T1, Adenosine receptor A3; test: Inhibition of IB-MECA agonist-mediated cAMP production in CHO cell membranes expressing human Adenosine A3 receptor; range 15-44; format: functional, cell-based
In short: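 Human A3-CHO membranes (in 50 mM Tris HCl, 10 mM MgCl2, 1 mM EDTA, pH 7.4) were preincubated for 10 min at 37 °C with 5 µM GTP, 0.5 mM Ro 20-1724 and 2.0 IU/mL adenosine deaminase. IB-MECA (100 nM) or antagonist was then added with 1 mM ATP and forskolin for 10 min. The reaction was stopped by 2 min boiling. cAMP was measured by [3H]cAMP competitive protein binding using beef adrenal binding protein, 150 min at 4 °C.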

[16] = biological target: T4, Adenosine receptor A1; test: Displacement of [3H]DPCPX from human Adenosine A1 receptor expressed in CHO cells; range 324-475; format: cell-based
[17] = biological target: T1, Adenosine receptor A3; test: Displacement of [3H]MRE3008-F20 from human Adenosine A3 receptor expressed in HEK cells; range 3.05-3.78; format: cell-based, HEK293
[18] = biological target: T1, Adenosine receptor A3; test: Displacement of [3H]MRE3008-F20 binding at human Adenosine A3 receptor expressed in HEK cells; range 0.82-1.02; format: cell-based, HEK293
[19] = biological target: T3, Adenosine receptor A2a; test: Displacement of [3H]SCH-58261 from human Adenosine A2A receptor expressed in HEK293 cells; […]; format: cell-based
[20] = biological target: T2, Adenosine receptor A2b; test: Displacement of [3H]DPCPX from human Adenosine A2B receptor expressed in HEK293 cells; range 88-165; format: cell-based; in short: as §1
[21] = biological target: T4, Adenosine receptor A1; test: Displacement of [3H]DPCPX from human Adenosine A1 receptor expressed in CHO cells; range 222-400; format: cell-based; in short: as §2

T3 sequence (P29274 whole entry): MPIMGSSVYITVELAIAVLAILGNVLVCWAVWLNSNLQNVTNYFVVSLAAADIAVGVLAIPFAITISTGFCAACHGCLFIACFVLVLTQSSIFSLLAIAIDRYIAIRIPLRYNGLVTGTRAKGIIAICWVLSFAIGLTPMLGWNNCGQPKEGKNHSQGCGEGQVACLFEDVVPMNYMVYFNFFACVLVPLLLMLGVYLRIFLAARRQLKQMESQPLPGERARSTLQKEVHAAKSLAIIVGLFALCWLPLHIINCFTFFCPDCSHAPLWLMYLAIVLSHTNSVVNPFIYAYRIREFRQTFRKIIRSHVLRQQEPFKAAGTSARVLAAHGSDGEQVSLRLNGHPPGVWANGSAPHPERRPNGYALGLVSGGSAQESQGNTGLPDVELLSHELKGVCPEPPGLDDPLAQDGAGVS

Row | Structure (SMILES) | Ratio [3] | pKi [4] | Ratio [5] | pKi [6] | further results
1 | CCCn1cc2c(nc(NC(=O)Nc3ccc([N+](=O)[O-])cc3)n3nc(-c4ccco4)nc23)n1 | 377 | 5.95 | 1500 | 5.92 | pKi [1]: 9.09; pKi [2]: 6.52
2 | COc1ccc(NC(=O)Nc2nc3nn(C)cc3c3nc(-c4ccco4)nn23)cc1 | 1300 |  | 5480 |  | 
3 | CCCCn1cc2c(nc(NC(=O)Nc3ccc([N+](=O)[O-])cc3)n3nc(-c4ccco4)nc23)n1 | 96 | 6.30 | 1060 | 6.23 | pKi [1]: 9.26; pKi [2]: 7.28
4 | CCCn1cc2c(nc(NC(=O)Nc3ccc(Cl)c(Cl)c3)n3nc(-c4ccco4)nc23)n1 | 12 |  | 244 |  | pKi [7]: 6.21; pKi [8]: 8.60; pKi [9]: 7.51; pKi [10]: 6.40
5 | CCn1cc2c(nc(NC(=O)Nc3ccc(OC)cc3)n3nc(-c4ccco4)nc23)n1 | 408 |  | 1710 |  | 
6 | CCn1cc2c(nc(NC(=O)Cc3ccccc3)n3nc(-c4ccco4)nc23)n1 | 156 | 6.47 | 693 | 6.15 | pKi [11]: 6.79; pKi [12]: 8.99
7 | Cn1cc2c(nc(NC(=O)Nc3ccc(Cl)c(Cl)c3)n3nc(-c4ccco4)nc23)n1 | 34 |  | 115 |  | pKi [13]: 6.84; pKi [14]: 6.94; pIC50 [15]: 7.59; pKi [16]: 6.41; pKi [17]: 8.47
8 | CCCn1cc2c(nc(NC(=O)Nc3cccc(Cl)c3)n3nc(-c4ccco4)nc23)n1 | 62.6 |  | 33 |  | 
9 | COc1ccc(NC(=O)Nc2nc3ccc(Cl)cc3c3nc(-c4ccco4)nn23)cc1 | 158 |  | 43 |  | 
10 | CCCCn1cc2c(nc(NC(=O)Nc3ccc(Br)cc3)n3nc(-c4ccco4)nc23)n1 | 133 |  | 330 |  | pKi [18]: 9.04; pKi [19]: 7.18; pKi [20]: 6.92; pKi [21]: 6.52

Source: ChEMBL document CHEMBL1136016, “Synthesis, biological activity, and molecular modeling investigation of new pyrazolo[4,3-e]-1,2,4-triazolo[1,5-c]pyrimidine derivatives as human A(3) adenosine receptor antagonists” (J Med Chem, 2002)
